Measured values: ChEMBL document CHEMBL1914431, “Discovery of a novel series of nonacidic benzofuran EP1 receptor antagonists” (Bioorg Med Chem Lett, 2011)
Values after ≈ are worked out from the molar mass of the structure shown. Values belong to the molecule of their own block, whether it stands above or below them. Active and inactive are the calls of the source. The calls are words filed in the database; no cut-off is given here.

Legend:
[1] = biological target: T1, Prostaglandin E2 receptor EP1 subtype (Homo sapiens, UniProt P34995); experiment: Displacement of [3H]GW875240X from human prostanoid EP1 receptor expressed in CHO-K1 cells after 45 mins by topcount liquid scintillation counting; type: cell-based
T1 sequence (P34995 whole entry): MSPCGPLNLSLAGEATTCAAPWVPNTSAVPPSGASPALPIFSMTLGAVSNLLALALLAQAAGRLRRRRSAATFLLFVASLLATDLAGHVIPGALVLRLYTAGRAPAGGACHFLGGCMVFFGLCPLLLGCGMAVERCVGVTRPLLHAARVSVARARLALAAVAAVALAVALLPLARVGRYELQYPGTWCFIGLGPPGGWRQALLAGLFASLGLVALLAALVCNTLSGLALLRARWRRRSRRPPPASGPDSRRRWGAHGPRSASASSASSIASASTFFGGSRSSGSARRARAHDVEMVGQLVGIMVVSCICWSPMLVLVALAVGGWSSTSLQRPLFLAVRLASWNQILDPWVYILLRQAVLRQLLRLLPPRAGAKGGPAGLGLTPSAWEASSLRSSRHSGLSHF
In short: (§1)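 Radioligand binding at the EP1 receptor. Either [3H]-GW875240X or [3H]-PGE2 is the displaced ligand. Values are pIC50, means of at least three experiments.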

[2] = biological target: T1, Prostaglandin E2 receptor EP1 subtype; experiment: Displacement of [3H]PGE2 from human prostanoid EP1 receptor expressed in CHO-K1 cells after 30 mins by topcount liquid scintillation counting; type: cell-based; in short: as §1
Brain = experiment: Fraction unbound in brain of po dosed rat complete Freund's adjuvant-induced inflammatory pain model; type: ADME, organism-based; conditions: in vivo
[3] = Drug level in blood of rat complete Freund's adjuvant-induced inflammatory pain model at 10 mg/kg, po after 1 hr; type: ADME, organism-based; design: dose 10 mg/kg, route oral; conditions: read-out: Drug uptake
In short: (§2)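 Blood and brain samples are taken from CFA rats after oral dosing in 1% methylcellulose. Sampling is at 1 h post-dose, and at 3 h in the 5 mg/kg study. Concentrations are in µM or nM, n = 7 or n = 6 for blood and n = 3 for brain. The brain:blood ratio is calculated from the same rats.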

Rattus norvegicus [4] = experiment: Analgesic activity in po dosed rat chronic joint pain model; type: functional
In short: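 Rat joint pain model of chronic inflammatory pain. Oral dosing b.i.d. at 1, 3, 10 and 30 mg/kg, or at 0.3, 1, 3 and 10 mg/kg. Reversal of hypersensitivity is scored, with statistical significance testing, and ED50 is calculated.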

Rattus norvegicus [5] = experiment: Analgesic activity in rat assessed as reversal of complete Freund's adjuvant-induced inflammatory pain at 10 mg/kg, po after 1 hr post dose; type: functional
In short: (§3)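 Rat CFA inflammatory pain model. Oral dosing in 1% methylcellulose. Hypersensitivity reversal is read by weight bearing, at 1 h post-dose. The 5 mg/kg study was also read at 3 h. Dose-response groups were 3, 10 and 30 mg/kg, or 1, 3 and 10 mg/kg, with ED50 derived. Celecoxib at 10 mg/kg po served as the standard.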

[6] = Ratio of drug level in brain to blood in rat complete Freund's adjuvant-induced inflammatory pain model at 10 mg/kg, po after 1 hr; type: ADME, organism-based; design: dose 10 mg/kg, route oral; conditions: read-out: BBR; in short: as §2
[7] = Blood clearance in rat at 1 mg/kg, iv; type: ADME, organism-based; design: dose 1 mg/kg, route intravenous
[8] = Volume of distribution at steady state in rat at 1 mg/kg, iv; type: ADME, organism-based; design: dose 1 mg/kg, route intravenous; conditions: in vivo, read-out: Vdss
[9] = Lipophilicity, log D of compound at pH 7.4 by shake flask method; type: physicochemical; conditions: buffer
In short: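 Log D is determined by the shake flask method at pH 7.4.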

Rattus norvegicus [10] = experiment: Analgesic activity in po dosed rat assessed as reversal of complete Freund's adjuvant-induced inflammatory pain after 1 hr post dose; type: functional; in short: as §3
[11] = Drug level in brain of rat complete Freund's adjuvant-induced inflammatory pain model at 10 mg/kg, po after 1 hr; type: ADME, organism-based; design: dose 10 mg/kg, route oral; conditions: read-out: Drug uptake; in short: as §2
Blood = experiment: Fraction unbound in blood of po dosed rat complete Freund's adjuvant-induced inflammatory pain model; type: ADME, organism-based; conditions: in vivo
[12] = Half life in rat at 1 mg/kg, iv; type: ADME, organism-based; design: dose 1 mg/kg, route intravenous; conditions: in vivo
[13] = Drug level in blood of rat complete Freund's adjuvant-induced inflammatory pain model at 30 mg/kg, po after 1 hr; type: ADME, organism-based; design: dose 30 mg/kg, route oral; conditions: read-out: Drug uptake; in short: as §2
Rattus norvegicus [14] = experiment: Analgesic activity in rat assessed as reversal of complete Freund's adjuvant-induced inflammatory pain at 30 mg/kg, po after 1 hr post dose relative to 10 mg/kg of celecoxib; type: functional, organism-based; in short: as §3
[15] = Solubility of the compound in simulated gastric fluid after 1 hr; type: physicochemical
In short: (§4)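 Solubility is measured after 1 h in water, SGF, FaSSIF and FeSSIF, in µg/mL.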

P-gp [16] = experiment: Permeability across MDCK cells expressing p-gp; type: ADME, cell-based, Canis lupus familiaris; conditions: dog, MDCK-MDR1; read-out: permeability
In short: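 MDCK cells. Passive permeability is reported as Pexact (nm/sec), and efflux ratio is used to assess Pgp substrate status.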

[17] = Solubility of the compound in fed state simulated intestinal fluid after 1 hr; type: physicochemical; in short: as §4
[18] = Ratio of drug level in brain to blood in rat complete Freund's adjuvant-induced inflammatory pain model at 5 mg/kg, po after 3 hrs; type: ADME, organism-based; design: dose 5 mg/kg, route oral; conditions: read-out: BBR; in short: as §2
[19] = Ratio of drug level in brain to blood in rat complete Freund's adjuvant-induced inflammatory pain model at 30 mg/kg, po after 1 hr; type: ADME, organism-based; design: dose 30 mg/kg, route oral; conditions: read-out: BBR; in short: as §2
[20] = Half life in rat at 3 mg/kg, po; type: ADME, organism-based; design: dose 3 mg/kg, route oral; conditions: in vivo
In short: (§5)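 Rat oral pharmacokinetics at 3 mg/kg in 1% (w/v) aqueous methylcellulose. Bioavailability and half-life are derived.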

P-gp [21] = experiment: Efflux ratio of the compound in MDCK cells expressing p-gp; type: ADME, cell-based, Canis lupus familiaris; conditions: dog, MDCK-MDR1
In short: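 MDCK cell monolayers were used to measure permeability. The efflux ratio is reported alongside exact permeability (Pexact, nm/sec) and was used to judge whether the compound is a Pgp substrate.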

[22] = Solubility of the compound in fasted state simulated intestinal fluid after 1 hr; type: physicochemical; in short: as §4
Rattus norvegicus [23] = experiment: Analgesic activity in rat assessed as reversal of complete Freund's adjuvant-induced inflammatory pain at 5 mg/kg, po after 3 hrs post dose; type: functional, organism-based; design: dose 5 mg/kg; in short: as §3
[24] = Drug level in brain of rat complete Freund's adjuvant-induced inflammatory pain model at 30 mg/kg, po after 1 hr; type: ADME, organism-based; design: dose 30 mg/kg, route oral; conditions: read-out: Drug uptake; in short: as §2
Rattus norvegicus [25] = experiment: Analgesic activity in rat assessed as reversal of complete Freund's adjuvant-induced inflammatory pain at 5 mg/kg, po after 1 hr post dose; type: functional, organism-based; design: dose 5 mg/kg; in short: as §3
Liver microsomes = experiment: Intrinsic clearance in human liver microsomes; type: ADME, Microsome
[26] = Oral bioavailability in rat at 3 mg/kg; type: ADME, organism-based; conditions: in vivo; in short: as §5
[27] = Drug level in blood of rat complete Freund's adjuvant-induced inflammatory pain model at 3 mg/kg, po after 1 hr; type: ADME, organism-based; design: dose 3 mg/kg, route oral; conditions: read-out: Drug uptake; in short: as §2
[28] = biological target: T2, Prostaglandin E2 receptor EP3 subtype (Homo sapiens, UniProt P43115); experiment: Antagonist activity at human recombinant EP3 receptor expressed in CHO-K1 cells assessed as inhibition of PGE2-mediated intracellular calcium mobilization by FLIPR method; type: functional, cell-based
T2 sequence (P43115 whole entry): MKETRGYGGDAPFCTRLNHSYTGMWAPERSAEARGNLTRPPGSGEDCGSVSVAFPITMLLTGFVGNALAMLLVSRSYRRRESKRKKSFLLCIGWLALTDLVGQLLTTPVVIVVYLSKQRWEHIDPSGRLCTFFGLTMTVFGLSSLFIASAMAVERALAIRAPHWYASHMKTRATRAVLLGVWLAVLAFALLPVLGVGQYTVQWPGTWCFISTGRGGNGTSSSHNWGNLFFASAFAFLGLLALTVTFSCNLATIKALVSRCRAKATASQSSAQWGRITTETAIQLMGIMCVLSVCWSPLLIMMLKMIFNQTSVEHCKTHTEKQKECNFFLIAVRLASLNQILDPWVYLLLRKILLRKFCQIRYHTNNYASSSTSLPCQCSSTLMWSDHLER

[29] = biological target: T1, Prostaglandin E2 receptor EP1 subtype; experiment: Antagonist activity at human recombinant EP1 receptor expressed in CHO-K1 cells assessed as inhibition of PGE2-mediated intracellular calcium mobilization by FLIPR method; type: functional, cell-based

Compound: CNCc1ccc(NC(=O)c2cc(C)n(Cc3cc(Cl)cc4cc(C(C)C)oc34)n2)cc1
IC50 [2]: 63.1 nM

Compound: Cc1cc(C(=O)O)nn1Cc1cc(Cl)cc2cc(C3CC3)oc12
IC50 [1]: 50.1 nM

Compound: Cc1cc(C(=O)NN2CCOCC2)nn1Cc1cc(Cl)cc2cc(C(C)C)oc12
concentration at 1 h [13]: 10.2 µM
Activity (Rattus norvegicus [14]): Active
concentration at 1 h [3]: 5.61 µM
solubility at 1 h [15]: 1 µg/mL (≈ 2.4 µM)
Papp (P-gp [16]): 67.1 ×10⁻⁶ cm/s
solubility at 1 h [17]: 71 µg/mL (≈ 170 µM)
Kp at 3 h [18]: 1.15
Kp at 1 h [19]: 1.05
half-life [20]: 1.7 h
efflux ratio (P-gp [21]): 0.9
solubility at 1 h [22]: 5 µg/mL (≈ 12 µM)
clearance [7]: 85 mL/min/kg
Activity (Rattus norvegicus [23]): inactive
Vd [8]: 3 L/kg
concentration at 1 h [24]: 11.3 µM
Activity (Rattus norvegicus [25]): Active
logD [9]: 2.6
ED50 (Rattus norvegicus [10]): 14.7 mg/kg
CL (Liver microsomes): 1.1 mL/min/g
bioavailability [26]: 19%
concentration at 1 h [27]: 1.95 µM
IC50 [2]: 50.1 nM
half-life [12]: 0.5 h

Compound: Cc1cc(C(=O)NC2CCNCC2)nn1Cc1cc(Cl)cc2cc(C(C)C)oc12
IC50 [2]: 794 nM

Compound: Cc1cc(C(=O)O)nn1Cc1cc(Cl)cc2cc(C(C)C)oc12
Ki [28]: 1000 nM
IC50 [2]: 5.01 nM
Ki [29]: 0.398 nM

Compound: Cc1cc(C(=O)O)nn1Cc1cc(Cl)cc2cc(C3CCCCC3)oc12
IC50 [1]: 3.98 nM

Compound: Cc1cc(C(=O)NC2CCOCC2)nn1Cc1cc(Cl)cc2cc(C(C)C)oc12
IC50 [2]: 63.1 nM

The next lines start with results.

IC50 [1]: 100 nM
Compound: Cc1cc(NC(=O)C2CCNCC2)nn1Cc1cc(Cl)cc2cc(-c3ccccc3)oc12

IC50 [1]: 5.01 nM
Compound: Cc1cc(C(N)=O)nn1Cc1cc(Cl)cc2cc(-c3ccccc3)oc12

IC50 [1]: 7.94 nM
Compound: Cc1cc(C(=O)N[C@H]2CC[C@H](O)CC2)nn1Cc1cc(Cl)cc2cc(-c3ccccc3)oc12

IC50 [1]: 39.8 nM
Compound: Cc1cc(NC(=O)C2(F)CCNCC2)nn1Cc1cc(Cl)cc2cc(-c3ccccc3)oc12

Fu (Brain): 0.017%
concentration at 1 h [3]: 0.381 µM
Kp at 1 h [6]: 0.3
clearance [7]: 28 mL/min/kg
Vd [8]: 4.3 L/kg
logD [9]: 2.9
concentration at 1 h [11]: 0.112 µM
Fu (Blood): 0.028%
half-life [12]: 4.2 h
IC50 [1]: 10 nM
Compound: Cc1cc(C(=O)NC(C)(C)C)nn1Cc1cc(Cl)cc2cc(-c3ccccc3)oc12
ED50 (Rattus norvegicus [4]): 0.6 mg/kg
Activity (Rattus norvegicus [5]): 95%
ED50 (Rattus norvegicus [10]): 5 mg/kg

IC50 [1]: 316 nM
Compound: CO[C@H]1CC[C@H](NC(=O)c2cc(C)n(Cc3cc(Cl)cc4cc(C(C)C)oc34)n2)CC1

IC50 [1]: 25.1 nM
Compound: Cc1cc(NC(=O)C2CCN(CC(F)(F)F)CC2)nn1Cc1cc(Cl)cc2cc(-c3ccccc3)oc12

IC50 [1]: 63.1 nM
Compound: Cc1cc(NC(=O)CC2CCNCC2)nn1Cc1cc(Cl)cc2cc(-c3ccccc3)oc12

IC50 [1]: 6.31 nM
Compound: Cc1cc(C(=O)NC[C@H]2CCCO2)nn1Cc1cc(Cl)cc2cc(-c3ccccc3)oc12
